Screens: PubChem, several laboratories
APOBEC3A inh: blocks human APOBEC3A ssDNA deamination | P31941 | inhibition, % at 20 µM | recombinant A3A, FAM/TAMRA ssDNA deamination fluorescence | 330,000 tested, 0.41% active;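 active means at least 40% inhibition at 20 µM here, with at most 30% in a related deaminase screen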;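 further: plate controls were A3A with DMSO for no effect and wells lacking A3A enzyme for full effect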
Target sequence (P31941 whole entry, looked up): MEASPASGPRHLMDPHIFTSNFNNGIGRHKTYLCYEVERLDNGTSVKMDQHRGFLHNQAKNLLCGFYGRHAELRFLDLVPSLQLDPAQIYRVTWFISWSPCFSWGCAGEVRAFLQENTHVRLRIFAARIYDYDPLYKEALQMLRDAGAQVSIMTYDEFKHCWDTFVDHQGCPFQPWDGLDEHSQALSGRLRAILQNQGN
A3G deaminase: inhibitors of human APOBEC3G DNA deaminase; inhibition, % at 20 µM; Q9HC16; AID 493012; 330,000 tested, 0.28% active; recombinant A3G, ssDNA deamination FAM/TAMRA fluorescence;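 active means inhibition of at least 40% at 20 µM, with no more than 30% in the related APOBEC3A deaminase screen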;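 further: plate controls were DMSO wells with A3G for no effect and wells lacking A3G enzyme for full effect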
Target sequence (Q9HC16 whole entry, looked up): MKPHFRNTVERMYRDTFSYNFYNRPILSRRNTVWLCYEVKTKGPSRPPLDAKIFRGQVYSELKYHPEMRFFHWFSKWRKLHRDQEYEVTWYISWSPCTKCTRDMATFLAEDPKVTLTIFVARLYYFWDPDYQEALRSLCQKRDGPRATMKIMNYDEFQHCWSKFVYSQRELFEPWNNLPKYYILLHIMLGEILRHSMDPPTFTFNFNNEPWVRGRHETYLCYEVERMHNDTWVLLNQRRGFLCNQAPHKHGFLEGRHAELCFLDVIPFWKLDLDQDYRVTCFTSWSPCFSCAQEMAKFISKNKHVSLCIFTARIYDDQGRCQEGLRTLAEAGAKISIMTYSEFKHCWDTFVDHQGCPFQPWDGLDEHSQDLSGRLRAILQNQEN
PRMT1 inh: PRMT1 (human) inhibition, primary screen; recombinant PRMT1, activity-based probe fluorescence polarization; inhibition, % at 2.79 µM; 370,000 tested, 1.3% active; AID 652257;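 active means inhibition above about 21% made by adding two undisclosed values, limit read from the data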
HCV core dimer: HCV core protein dimerization inhibition. AID 1899. TR-FRET GST/Flag-core106 dimerization, 1536-well. inhibition, % at 5 µM. 300,000 tested, 0.33% active;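 active means inhibition above the mean of all tested compounds plus 3 SD, set per screening campaign, cut at about 45% in these data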
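System: GST-tagged and Flag-tagged HCV core protein residues 1-106 / Input: core106 proteins, GST 13.5 nM and Flag 17 nM / Buffer or medium: KF-containing HEPES buffer, pH 7.45, DTT, CHAPS, BSA / Probe or stimulus: Eu-anti-GST and XL665-anti-Flag labelled anti-tag antibodies / Schedule: 4 h, 22.5 °C incubation / Technique: TR-FRET 671 and 617 nm emission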
HCV NS3 hel inh: HCV NS3 helicase inhibition. NS3 helicase DNA unwinding, Cy5 molecular beacon fluorescence. inhibition, % at 10.9 µM. 290,000 tested, 0.56% active. AID 1800;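 active means inhibition above the mean of all tested compounds plus 3 SD, set per campaign, cut at about 35% in these data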;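 further: 0% = DMSO wells and 100% = thioflavine S control wells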
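Test system: hepatitis C virus NS3 helicase domain fragment enzyme. Also added: annealed dual-labelled DNA beacon duplex, ATP-started. Timing: 60 min unwinding reaction at 25 °C after ATP addition. Technique: Cy5 fluorescence. Measure: % inhibition of unwinding.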
ABHD5 PLIN5 PPI: ABHD5-PLIN5 protein interaction inhibition; Split G. princeps luciferase complementation, luminescence, 4 h; 360,000 tested, 0.78% active; inhibition, % at 4 µM;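 active means inhibition above the mean inhibition across every tested compound plus 3 SD, cut at about 22% in these data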;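 further: 0% = DMSO only wells and the 100% control is not disclosed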
The depositor's hits bear a star; . = no result given. Shown are actives, neighbours in structure and some others; about 2.9% of the full set was active somewhere.

SMILES | APOBEC3A inh | A3G deaminase | PRMT1 inh | HCV core dimer | HCV NS3 hel inh | ABHD5 PLIN5 PPI
CN(C)CCN(Cc1cccs1)c1ccccn1 | -4 | -1 | 1 | 6 | 2 | -4
Cc1cccc2c(N=Nc3ccc(S(=O)(=O)Nc4ccc(Cl)cc4)cc3[N+](=O)[O-])c(O)[nH]c12 | 0 | -1 | -4 | 49* | 15 | 9
CCOC(=O)CSc1nc2c(sc(=S)n2-c2ccccc2OC)c(=O)n1-c1ccccc1OC | 0 | -5 | 1 | 15 | 8 | 3
CC(Oc1ccc(Br)cc1Br)C(=O)Nc1cccnc1Cl (stereo not drawn) | -2 | -5 | 4 | . | -7 | 1
CCCCn1c(=O)[nH]c2nc3cc(NC(C)=O)ccc3nc2c1=O | -3 | -6 | 8 | 0 | 25 | -4
CC(C)NC(=O)C1(C)CCCCN1Cc1ccc(OCc2ccccc2)cc1 (stereo not drawn) | . | . | 0 | . | . | 0
Oc1ccc(/C=N/N2CCN(C3c4ccccc4-c4ccccc43)CC2)cc1 | -3 | -5 | -2 | 3 | -7 | -5
Nc1cc(SCc2ccc(Cl)cc2Cl)ncn1 | . | . | -2 | . | . | -8
O=C(NCc1ccco1)c1ccc(C(=O)NCc2ccco2)cc1 | . | . | 10 | . | . | 2
CCCC[C@@H]1Cc2[nH][nH]c(=O)c2[C@H](c2ccc(C(C)C)cc2)O1 | . | . | 0 | . | . | 23*
COC(=O)c1ccccc1NC(=O)CN1C(=O)C2CCCN2c2ncc(Cl)cc21 (stereo not drawn) | 1 | -6 | . | 50* | -4 | .
COc1ccc(Cl)cc1-c1n[nH]c(=S)n1C1CCCCC1 | -3 | 8 | 13 | 9 | 2 | -4
Nc1cccc2c1C(=O)N(CC(=O)NC13CC4CC(CC(C4)C1)C3)C2=O | -2 | 0 | 2 | 4 | -11 | -1
O=C(Cc1ccc(S(=O)(=O)N2CCOCC2)s1)OCc1ccc(Cl)cc1 | -4 | -7 | -3 | . | . | 8
COC(=O)[C@]1(Sc2ccc(C)cc2)CC(=O)N[C@@H]1c1ccco1 | . | . | 21* | . | . | 3
O=C1c2ccccc2C(Nc2ccc3c(c2)OCO3)N1Cc1ccc2c(c1)OCO2 (stereo not drawn) | -1 | 20 | 15 | 50* | 9 | -5
Cc1nn(C(C)C(=O)NCCc2ccco2)c(=O)c2nn(-c3ccccc3)c(C)c12 (stereo not drawn) | -7 | -3 | 1 | 1 | 4 | 1
CCCNc1ncnc2c1cnn2C1CCCCO1 (stereo not drawn) | . | . | 1 | . | . | -5
COc1ccccc1Cc1c(-c2cccc(Cl)c2)nc2ccc(C)cn12 | . | . | -5 | . | . | 2
C[C@]12CC[C@@H]3c4cc(O)c(O)cc4CC[C@H]3[C@@H]1CC[C@@H]2O | 0 | 40 | 33* | -10 | -4 | 21
Cc1nn(CC(=O)NC2C(=O)N3C(C(=O)O)=C(CSc4nnnn4C)CSC23)cc1Br (stereo not drawn) | 16 | -2 | 22* | 0 | 17 | 11
CCOc1ccc(C=Nn2c(-c3ccc(F)cc3)n[nH]c2=S)cc1 | . | . | 23* | . | . | .
Cc1ccc(-c2cc(C(=O)N3CC(C)OC(C)C3)c3ccccc3n2)o1 (stereo not drawn) | -6 | -11 | 12 | 7 | . | 4
Cc1ccc(OC(=O)N(C)C[C@@H]2OCc3cn(nn3)CCCC(=O)N([C@H](C)CO)C[C@H]2C)cc1 | . | . | -1 | . | . | 4
O=C1CC(=O)Nc2cc(S(=O)(=O)N3CCN(c4ccc([N+](=O)[O-])cc4)CC3)ccc2N1 | 13 | 0 | 1 | 13 | 6 | 7
SMILES | APOBEC3A inh | A3G deaminase | PRMT1 inh | HCV core dimer | HCV NS3 hel inh | ABHD5 PLIN5 PPI
COc1cc(C2C(C#N)=C(N)Oc3cc(C)oc(=O)c32)cc2c1OCO2 (stereo not drawn) | 5 | 1 | 5 | 65* | 13 | 0
Cn1nnnc1SCC1=C(C(=O)O)N2C(=O)C(NC(=O)Cn3nc(C(F)F)cc3C3CC3)C2SC1 (stereo not drawn) | 14 | 2 | 24* | -4 | 35 | 10
Cc1ccc2[nH]c(=O)c(CN(Cc3ccc4c(c3)OCO4)Cc3nnnn3Cc3ccco3)cc2c1 | 3 | 0 | 2 | 34 | 28 | 20
CNc1ccccc(-c2ccc3ccccc3n2)c1=O | 2 | -11 | 24* | -11 | 9 | -6
COc1ccc(/C=C/S(=O)(=O)NCC(C)C)c(CNC(=O)OC(C)(C)C)c1 | . | . | 0 | . | . | .
C=C1CC(COc2ccc3c(C)c(Cl)c(=O)oc3c2)(c2ccccc2)OC1=O (stereo not drawn) | . | . | 1 | . | . | 62*
Cc1ccc(-c2cc(-c3ccccc3Cl)c(C#N)c(N)n2)o1 | 7 | 2 | 22* | 18 | 15 | 4
CC1(C(=O)Nc2ccc3c(c2)OCCO3)CN(S(C)(=O)=O)CC(=O)N1C1CCCCCC1 (stereo not drawn) | . | . | 2 | . | . | -7
COc1ccc(C(=O)CC(c2ccccc2)S(=O)(=O)c2ccc(C)cc2)cc1 (stereo not drawn) | 9 | -6 | . | -2 | 1 | .
Cc1[nH]c(=S)c(C#N)c(-c2ccco2)c1C(=O)N(C)C | 46 | 34 | 31* | -1 | 4 | -3
COc1ccc(-n2c(CN3CCOCC3)nc3ccc([N+](=O)[O-])cc3c2=O)c(OC)c1 | -2 | 6 | 11 | 65* | 11 | -7
O=C(O)CC(SCC(=O)Nc1ccc(Cl)c(S(=O)(=O)N2CCOCC2)c1)C(=O)O (stereo not drawn) | 2 | -1 | 43* | -2 | -19 | -10
CC(=O)Nc1cc(=O)c2cccnc2[nH]1 | . | . | 9 | . | . | -3
CN(C)CCNC(=O)COc1ccc(C23CC4CC(CC(C4)C2)C3)cc1 | 0 | -5 | 2 | -5 | -41 | 23*
COc1cc(/C=C(\C#N)C(=O)c2ccc(O)c(O)c2)cc(I)c1O | 7 | 6 | 29* | -17 | . | 16
CCn1ncc(-c2cc(C(=O)O)no2)c1C | -3 | -4 | 4 | -4 | 5 | .
CC(C)C1OC2(C)OC(=N)C1(C#N)C(C#N)(C#N)C2c1ccccc1 (stereo not drawn) | -1 | -4 | 25* | 6 | 11 | 3
COc1cccc2cc(-c3nc(-c4cccs4)cs3)c(=O)oc12 | 0 | -3 | 11 | 51* | 11 | 4
O=[N+]([O-])c1ccc(Cl)c2c1C1C=CCC1C(c1ccccn1)N2 (stereo not drawn) | 14 | 13 | 14 | 58* | 22 | 6
Cc1nc2ccc(NC(=O)c3cc([N+](=O)[O-])cc([N+](=O)[O-])c3Cl)cc2s1 | . | . | 15 | 15 | 1 | 56*
O=C1Nc2cnc(Cl)nc2Nc2ccc(Cl)cc21 | . | . | -3 | . | . | .
Cc1ccc(-n2nc3ccc(N)cc3n2)cc1Cl | 3 | -4 | 5 | 5 | 23 | -8
CC1CCCCN1S(=O)(=O)c1ccc(C(=O)Nc2nnc(C3=COCCO3)o2)cc1 (stereo not drawn) | 3 | -4 | 0 | -1 | 11 | 0
CCOc1ccccc1NC(=O)CSc1nnc(NC(=O)c2ccco2)s1 | -2 | -7 | 0 | -2 | 0 | 7
Cc1cc(OC(C)C(=O)N2C[C@H]3C[C@@H](C2)c2cccc(=O)n2C3)c2c(C)c(C)c(=O)oc2c1 (stereo partly drawn) | -3 | -8 | 1 | 1 | -44 | 0
CCOc1ccc(N=c2scc(-c3ccccc3)n2CCO)cc1 | -5 | -3 | 13 | -3 | -1 | -7
COc1ccc2nc(-c3ccco3)c(-c3ccco3)nc2c1 | 92 | 83 | 63* | 40 | 29 | 17
